Consider two compounds from paper PMC4101887 (Cancer investigation, 2011).

Data set [1] can be described thus: Plasma pharmacokinetics of gemcitabine. The format is in vivo, human. Conditions: for Tmax / AUC / Cmax: human, plasma, intravenous; for Cmax: Gemcitabine Cmax; for effect of multiple doses of lonafarnib on the pharmacokinetics of gemcitabine: Day 15 versus Day 1.
Data set [2] is described as follows: Multiple-dose plasma pharmacokinetics of lonafarnib. The format is in vivo, human. Conditions: for AUC / Cmax / Tmax / half-life: human, plasma, oral; for AUC: Lonafarnib AUC (τ), 12 hour dosing interval; for Cmax: Lonafarnib Cmax; for Tmax: Lonafarnib Tmax (median); for half-life: Lonafarnib T½. In short, it runs like this:
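Patients with advanced cancer took oral drug twice daily with food continuously, plus 30 min IV gemcitabine on days 1, 8, 15 of 28-day cycles. The evening dose was withheld on […]. Plasma was sampled on day 15 of cycles 1 and 2, pre-dose and to 24 h. LC-MS/MS had LLOQ 5.00 ng/mL.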

For the next data set, the target named is farnesyl transferase (Homo sapiens, UniProt P49354+P49356). The data set is described as follows: Prelamin A accumulation in buccal mucosal cells. Conditions: buccal mucosal swabs, cycle 1 day 15 versus day 1; 10 of 17 samples. The format is in vivo.
[3] abbreviates: lonafarnib 100 mg BID+gemcitabine 750 mg/m2, cycle 1 day 15, n=4.
The mark [4] stands for this setting: lonafarnib 100 mg BID+gemcitabine 750 mg/m2, cycle 2 day 15, n=3.
The mark [5] stands for this setting: lonafarnib 100 mg BID+gemcitabine 1000 mg/m2, cycle 1 day 15, n=3.
[6] abbreviates: lonafarnib 200 mg BID+gemcitabine 600 mg/m2, cycle 2 day 15, n=4.

Each structure is given as a SMILES string.

On to `Nc1ccn([C@@H]2O[C@H](CO)[C@@H](O)C2(F)F)c(=O)n1` [Gemcitabine], for which the Tmax turned out to be 0.38 h in data set [1] (600 mg/m2, Gemcitabine Tmax (median), lonafarnib 200 mg BID+gemcitabine 600 mg/m2, cycle 1 Day 1 (gemcitabine alone), n=6); 0.5 h in data set [1] (750 mg/m2, Gemcitabine Tmax (median), lonafarnib 100 mg BID+gemcitabine 750 mg/m2, cycle 1 Day 1 (gemcitabine alone), n=4); 0.25 h in data set [1] (750 mg/m2, Gemcitabine Tmax (median), lonafarnib 150 mg BID+gemcitabine 750 mg/m2, cycle 1 Day 1 (gemcitabine alone), n=2); 0.38 h in data set [1] (1000 mg/m2, Gemcitabine Tmax (median), lonafarnib 100 mg BID+gemcitabine 1000 mg/m2, cycle 1 Day 1 (gemcitabine alone), n=2); 0.5 h in data set [1] (Gemcitabine Tmax (median), lonafarnib 100 mg BID+gemcitabine 750 mg/m2, cycle 1 Day 15 (with lonafarnib), n=4); 0.25 h in data set [1] (Gemcitabine Tmax (median), lonafarnib 100 mg BID+gemcitabine 1000 mg/m2, cycle 1 Day 15 (with lonafarnib), n=3). The Tmax in data set [1] (Gemcitabine Tmax (median), lonafarnib 200 mg BID+gemcitabine 600 mg/m2, cycle 1 Day 15 (with lonafarnib), n=7) amounted to 0.25 h. Further, the AUC in data set [1] (750 mg/m2, Gemcitabine AUC (τ), lonafarnib 100 mg BID+gemcitabine 750 mg/m2, cycle 1 Day 1 (gemcitabine alone), n=4) is 5380 ng·h/mL; in data set [1] (Gemcitabine AUC (τ), lonafarnib 100 mg BID+gemcitabine 750 mg/m2, cycle 1 Day 15 (with lonafarnib), n=4), 7890 ng·h/mL; in data set [1] (Gemcitabine AUC (τ), lonafarnib 100 mg BID+gemcitabine 1000 mg/m2, cycle 1 Day 15 (with lonafarnib), n=3), 5060 ng·h/mL; in data set [1] (Gemcitabine AUC (τ), lonafarnib 200 mg BID+gemcitabine 600 mg/m2, cycle 1 Day 15 (with lonafarnib), n=7), 4970 ng·h/mL. For the same compound, the Cmax is 15000 ng/mL in data set [1] (lonafarnib 100 mg BID+gemcitabine 750 mg/m2, cycle 1 Day 15 (with lonafarnib), n=4); 9800 ng/mL in data set [1] (lonafarnib 100 mg BID+gemcitabine 1000 mg/m2, cycle 1 Day 15 (with lonafarnib), n=3); 11200 ng/mL in data set [1] (lonafarnib 200 mg BID+gemcitabine 600 mg/m2, cycle 1 Day 15 (with lonafarnib), n=7).
Take `NC(=O)N1CCC(CC(=O)N2CCC([C@H]3c4ncc(Br)cc4CCc4cc(Cl)cc(Br)c43)CC2)CC1` [Lonafarnib]: in data set [2] (setting [3]), the AUC was 6000 ng·h/mL, the Cmax is 717 ng/mL, the Tmax was 5 h and the half-life was 5.21 h. Besides, in data set [2] (setting [4]), the AUC was 6030 ng·h/mL, the peak level (Cmax) was 757 ng/mL, the Tmax was determined as 4 h and the half-life was 3.5 h. Also, in data set [2] (setting [5]), the AUC came to 8200 ng·h/mL, the concentration peaked (Cmax) at 1010 ng/mL, the Tmax turned out to be 4 h and the half-life was 3.8 h. Moreover, in data set [2] (setting [6]), the AUC came to 14500 ng·h/mL, the Cmax is 1880 ng/mL, the Tmax turned out to be 5 h and the half-life is 4.78 h. Besides, in data set [2] (log-transformed data), the “90% confidence interval for the AUC(τ) point estimate, Cycle 2 Day 15 to Cycle 1 Day 15” value is 76.2–145% and the “AUC(τ) point estimate, Cycle 2 Day 15 compared to Cycle 1 Day 15” value is recorded as 105%. In data set [2] (twice daily multiple doses with weekly gemcitabine), the “mean total body clearance (CL/F), range over dose levels” value was in the range of 163 to 594 mL/min. Besides, at farnesyl transferase, the “samples showing prelamin A accumulation after treatment” value is 59%. The “effect of multiple doses of lonafarnib on the pharmacokinetics of gemcitabine” value in data set [1] is given as “no apparent effect”. Besides, the “effect of multiple doses of lonafarnib on the pharmacokinetics of gemcitabine” value in data set [1] (listed as lonafarnib) is on record as “no important effect”.

What is called Tmax is the time at which the peak concentration occurs. As a reminder, the AUC is the area under the concentration-time curve, a measure of exposure. A lower AUC goes with less exposure. The term Cmax denotes the peak of the concentration-time curve. Broadly, the half-life is the time needed for the level to fall by half in the phase considered. A lower half-life goes with rapid decline.
